Assays:
Staphylococcus aureus [1] = experiment: Antimicrobial activity against Staphylococcus aureus 29213 assessed as effect on planktonic growth at PC75 after 2 to 24 hrs; assay type: organism-based; conditions: in vivo
Staphylococcus aureus [2] = experiment: Antimicrobial activity against Staphylococcus aureus 29213 assessed as effect on planktonic growth at 50 uM after 2 to 24 hrs; assay type: organism-based
Procedure, shortened: (§1)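 Growth curve analysis of planktonic bacteria with each biofilm inducer at 50 μM, used to assess toxicity.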

Staphylococcus aureus [3] = experiment: Antimicrobial activity against Staphylococcus aureus 29213 assessed as effect on planktonic growth at IC50 after 2 to 24 hrs; assay type: organism-based; conditions: in vivo
Staphylococcus aureus [4] = experiment: Antimicrobial activity against Staphylococcus aureus 29213 assessed as effect on planktonic growth at PC75 after 2 to 24 hrs by colony count method; assay type: organism-based; conditions: in vivo
Escherichia coli [5] = experiment: Antimicrobial activity against Escherichia coli K-12 ER2718 assessed as effect on planktonic growth at PC50 after 2 to 24 hrs by colony count method; assay type: organism-based; conditions: in vivo
Acinetobacter baumannii [6] = experiment: Antimicrobial activity against Acinetobacter baumannii 19606 assessed as effect on planktonic growth at PC25 after 2 to 24 hrs by colony count method; design: species or system ATCC 19606
Staphylococcus aureus [7] = experiment: Antimicrobial activity against Staphylococcus aureus 29213 assessed as effect on planktonic growth at IC50 after 2 to 24 hrs by colony count method; assay type: organism-based; conditions: in vivo
Staphylococcus aureus [8] = experiment: Inhibition of biofilm formation in methicillin-resistant Staphylococcus aureus BAA 44 at 150 uM after 24 hrs by crystal violet staining-based assay relative to control; assay type: functional; conditions: BAA 44, 24 h
Procedure, shortened: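 Static biofilm development in MRSA, read out by crystal violet staining against an untreated control. Initial screen at 150 μM. Inhibitors then went to dose-response, with IC50 taken as the concentration giving 50% inhibition of biofilm growth. Induction was judged at 50 μM: under 50% induction counted as "inducer", over 50% as "strong inducer".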

Escherichia coli [9] = experiment: Antimicrobial activity against Escherichia coli K-12 ER2718 assessed as effect on planktonic growth at PC75 after 2 to 24 hrs by colony count method; assay type: organism-based; conditions: in vivo
Escherichia coli [10] = experiment: Antimicrobial activity against Escherichia coli K-12 ER2718 assessed as effect on planktonic growth at PC25 after 2 to 24 hrs; assay type: organism-based
Escherichia coli [11] = experiment: Antimicrobial activity against Escherichia coli K-12 ER2718 assessed as effect on planktonic growth at 50 uM after 2 to 24 hrs; assay type: organism-based; procedure, shortened: as §1
Staphylococcus aureus [12] = experiment: Antimicrobial activity against Staphylococcus aureus 29213 assessed as effect on planktonic growth at PC50 after 2 to 24 hrs by colony count method; assay type: organism-based; conditions: in vivo
Acinetobacter baumannii [13] = experiment: Antimicrobial activity against Acinetobacter baumannii 19606 assessed as effect on planktonic growth at PC50 after 2 to 24 hrs; design: species or system ATCC 19606
Staphylococcus aureus [14] = experiment: Antimicrobial activity against Staphylococcus aureus 29213 assessed as effect on planktonic growth at PC25 after 2 to 24 hrs; assay type: organism-based; conditions: in vivo
Staphylococcus aureus [15] = experiment: Antimicrobial activity against Staphylococcus aureus 29213 assessed as effect on planktonic growth at PC50 after 2 to 24 hrs; assay type: organism-based; conditions: in vivo
Acinetobacter baumannii [16] = experiment: Antimicrobial activity against Acinetobacter baumannii 19606 assessed as effect on planktonic growth at PC75 after 2 to 24 hrs by colony count method; design: species or system ATCC 19606
Escherichia coli [17] = experiment: Antimicrobial activity against Escherichia coli K-12 ER2718 assessed as effect on planktonic growth at PC50 after 2 to 24 hrs; assay type: organism-based
Staphylococcus aureus [18] = experiment: Antimicrobial activity against methicillin-resistant Staphylococcus aureus BAA 44 assessed as effect on planktonic growth at IC50 after 2 to 24 hrs by colony count method; assay type: organism-based; conditions: in vivo
Acinetobacter baumannii [19] = experiment: Antimicrobial activity against Acinetobacter baumannii 19606 assessed as effect on planktonic growth at PC50 after 2 to 24 hrs by colony count method; design: species or system ATCC 19606
Acinetobacter baumannii [20] = experiment: Antimicrobial activity against Acinetobacter baumannii 19606 assessed as effect on planktonic growth at PC75 after 2 to 24 hrs; design: species or system ATCC 19606
Acinetobacter baumannii [21] = experiment: Antimicrobial activity against Acinetobacter baumannii 19606 assessed as effect on planktonic growth at PC25 after 2 to 24 hrs; design: species or system ATCC 19606
Escherichia coli [22] = experiment: Induction of biofilm formation in Escherichia coli K-12 ER2718 at 50 uM after 24 hrs by crystal violet staining-based assay relative to control; assay type: functional
Procedure, shortened: (§2)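 Static biofilm assay with compounds at 50 μM and crystal violet read-out, relative to an untreated control. Compounds increasing biofilm by less than 50% were called inducers, and by more than 50% strong inducers.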

Acinetobacter baumannii [23] = experiment: Antimicrobial activity against Acinetobacter baumannii 19606 assessed as effect on planktonic growth at 50 uM after 2 to 24 hrs; design: species or system ATCC 19606; procedure, shortened: as §1
Escherichia coli [24] = experiment: Antimicrobial activity against Escherichia coli K-12 ER2718 assessed as effect on planktonic growth at PC75 after 2 to 24 hrs; assay type: organism-based; conditions: in vivo
Staphylococcus aureus [25] = experiment: Antimicrobial activity against Staphylococcus aureus 29213 assessed as effect on planktonic growth at PC25 after 2 to 24 hrs by colony count method; assay type: organism-based; conditions: in vivo
Staphylococcus aureus [26] = experiment: Antimicrobial activity against methicillin-resistant Staphylococcus aureus BAA 44 assessed as effect on planktonic growth at IC50 after 2 to 24 hrs; assay type: organism-based; conditions: in vivo
Acinetobacter baumannii [27] = experiment: Antimicrobial activity against Acinetobacter baumannii 19606 assessed as effect on planktonic growth at IC50 after 2 to 24 hrs by colony count method; design: species or system ATCC 19606
Acinetobacter baumannii [28] = experiment: Induction of biofilm formation in Acinetobacter baumannii 19606 at 50 uM after 24 hrs by crystal violet staining-based assay relative to control; assay type: functional, ATCC 19606 = CIP 70.34 = JCM 6841; procedure, shortened: as §2
Escherichia coli [29] = experiment: Antimicrobial activity against Escherichia coli K-12 ER2718 assessed as effect on planktonic growth at PC25 after 2 to 24 hrs by colony count method; assay type: organism-based
Acinetobacter baumannii [30] = experiment: Antimicrobial activity against Acinetobacter baumannii 19606 assessed as effect on planktonic growth at IC50 after 2 to 24 hrs; design: species or system ATCC 19606
Staphylococcus aureus [31] = experiment: Induction of biofilm formation in Staphylococcus aureus 29213 at 50 uM after 24 hrs by crystal violet staining-based assay relative to control; assay type: functional; procedure, shortened: as §2
Escherichia coli [32] = experiment: Antimicrobial activity against Escherichia coli K-12 ER2718 assessed as effect on planktonic growth at IC50 after 2 to 24 hrs by colony count method; assay type: organism-based
Escherichia coli [33] = experiment: Antimicrobial activity against Escherichia coli K-12 ER2718 assessed as effect on planktonic growth at IC50 after 2 to 24 hrs; assay type: organism-based
Staphylococcus aureus [34] = experiment: Inhibition of biofilm formation in Staphylococcus aureus 29213 after 24 hrs by crystal violet staining-based assay; assay type: functional, organism-based; conditions: Staphylococcus aureus, 29213, 24 h
Procedure, shortened: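 Compounds active in the 150 μM screen were taken into dose-response studies under static conditions with a crystal violet read-out. IC50 is the concentration that inhibits 50% of biofilm growth relative to an untreated control.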

Escherichia coli [35] = experiment: Induction of biofilm formation in Escherichia coli K-12 ER2718 assessed as concentration required for 75% promotion of biofilm formation after 24 hrs by crystal violet staining-based assay; assay type: functional
Procedure, shortened: (§3)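 For strong inducers of E. coli biofilm, dose-response curves were run in the static crystal violet assay. PC25, PC50 and PC75 are the concentrations promoting biofilm formation by 25%, 50% and 75%.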

Escherichia coli [36] = experiment: Induction of biofilm formation in Escherichia coli K-12 ER2718 assessed as concentration required for 50% promotion of biofilm formation after 24 hrs by crystal violet staining-based assay; assay type: functional; procedure, shortened: as §3
Escherichia coli [37] = experiment: Induction of biofilm formation in Escherichia coli K-12 ER2718 assessed as concentration required for 25% promotion of biofilm formation after 24 hrs by crystal violet staining-based assay; assay type: functional; procedure, shortened: as §3

| Structure (SMILES) | Activity (Staphylococcus aureus [3]) | Activity (Escherichia coli [5]) | Activity (Acinetobacter baumannii [6]) | Activity (Staphylococcus aureus [7]) | inhibition at 150 µM (Staphylococcus aureus [8]) [%] | Activity (Escherichia coli [9]) | Activity (Escherichia coli [10]) | Activity (Escherichia coli [11]) | Activity (Acinetobacter baumannii [13]) | Activity (Acinetobacter baumannii [16]) | Activity (Escherichia coli [17]) | Activity (Staphylococcus aureus [18]) | Activity (Acinetobacter baumannii [19]) | Activity (Acinetobacter baumannii [20]) | Activity (Acinetobacter baumannii [21]) | Activity (Escherichia coli [22]) [%] | Activity (Acinetobacter baumannii [23]) | Activity (Escherichia coli [24]) | Activity (Staphylococcus aureus [26]) | Activity (Acinetobacter baumannii [27]) | further results |
| --- | --- | --- | --- | --- | --- | --- | --- | --- | --- | --- | --- | --- | --- | --- | --- | --- | --- | --- | --- | --- | --- |
| O=C(NCCn1cc(Cc2c(Br)[nH]c3ccccc23)nn1)c1ccccc1F | Non-toxic | Non-toxic | Non-toxic | Non-toxic | 20 | Non-toxic | Non-toxic | Non-toxic | Non-toxic | Non-toxic | Non-toxic | Non-toxic | Non-toxic | Non-toxic | Non-toxic | <50 | Non-toxic | Non-toxic | Non-toxic | Non-toxic | Activity (Staphylococcus aureus [1]): Non-toxic; Activity (Staphylococcus aureus [2]): Non-toxic; Activity (Staphylococcus aureus [4]): Non-toxic; Activity (Staphylococcus aureus [12]): Non-toxic; Activity (Staphylococcus aureus [14]): Non-toxic; Activity (Staphylococcus aureus [15]): Non-toxic; Activity (Staphylococcus aureus [25]): Non-toxic; Activity (Acinetobacter baumannii [28]): <50%; Activity (Escherichia coli [29]): Non-toxic; Activity (Acinetobacter baumannii [30]): Non-toxic; Activity (Staphylococcus aureus [31]): <50%; Activity (Escherichia coli [32]): Non-toxic; Activity (Escherichia coli [33]): Non-toxic |
| CCCCCCCc1ccc(C(=O)NCCn2cc(Cc3csc4ccccc34)nn2)cc1 | Non-toxic | Non-toxic | Non-toxic | Non-toxic | < 5 | Non-toxic | Non-toxic | Non-toxic | Non-toxic | Non-toxic | Non-toxic | Non-toxic | Non-toxic | Non-toxic | Non-toxic | >50 | Non-toxic | Non-toxic | Non-toxic | Non-toxic | IC50 (Staphylococcus aureus [34]): 83 µM; Activity (Escherichia coli [35]): 93.8 µM; Activity (Escherichia coli [36]): 56.3 µM; Activity (Acinetobacter baumannii [28]): <50%; Activity (Escherichia coli [29]): Non-toxic; Activity (Escherichia coli [37]): 22.2 µM; Activity (Acinetobacter baumannii [30]): Non-toxic; Activity (Escherichia coli [32]): Non-toxic; Activity (Escherichia coli [33]): Non-toxic |
| O=C(Cn1cc(Cc2csc3ccccc23)nn1)Nc1ccccc1 | Non-toxic | Non-toxic | Non-toxic | Non-toxic | 20 | Non-toxic | Non-toxic | Non-toxic | Non-toxic | Non-toxic | Non-toxic | Non-toxic | Non-toxic | Non-toxic | Non-toxic | <50 | Non-toxic | Non-toxic | Non-toxic | Non-toxic | IC50 (Staphylococcus aureus [34]): 215 µM; Activity (Acinetobacter baumannii [28]): <50%; Activity (Escherichia coli [29]): Non-toxic; Activity (Acinetobacter baumannii [30]): Non-toxic; Activity (Escherichia coli [32]): Non-toxic; Activity (Escherichia coli [33]): Non-toxic |

— ChEMBL document CHEMBL3217512, “Indole/triazole conjugates are selective inhibitors and inducers of bacterial biofilms” (Medchemcomm, 2013)
